How the values were obtained:
[1] = target: T1, AB sulfation in cytosol of human kidney, small intestine and brain (Homo sapiens, UniProt Q06520); assay: Inhibition of AB sulfation in cytosol of human kidney, small intestine and brain; type: biochemical; conditions: Fig. S5
T1 sequence (Q06520 1-285): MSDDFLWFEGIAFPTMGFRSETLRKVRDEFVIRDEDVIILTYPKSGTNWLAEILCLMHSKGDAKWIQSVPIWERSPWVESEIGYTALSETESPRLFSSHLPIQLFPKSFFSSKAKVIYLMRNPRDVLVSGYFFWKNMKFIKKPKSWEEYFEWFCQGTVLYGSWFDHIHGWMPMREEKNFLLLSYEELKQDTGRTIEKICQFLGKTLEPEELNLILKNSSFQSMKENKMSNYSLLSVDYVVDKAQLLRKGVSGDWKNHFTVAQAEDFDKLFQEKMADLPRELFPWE

[2] = target: T2, AB sulfation in HLC (SULT2A1) (Homo sapiens, UniProt Q06520); assay: Chemical inhibition of AB sulfation in HLC; type: biochemical; conditions: for residual activity of AB sulfation / inhibition of AB sulfation: HLC, Fig. 2A
T2 sequence (Q06520 1-285): T1 sequence (Q06520 1-285)

[3] = target: T3, SULT2A1 (Homo sapiens, UniProt Q06520); assay: Sulfation of AB, DHEA and bufadienolides by recombinant human SULT2A1; type: in vitro ADME
T3 sequence (Q06520 1-285): T1 sequence (Q06520 1-285)

[4] = Sulfation kinetics and rate in pooled human liver cytosols; type: in vitro ADME; conditions: human, pooled human liver cytosols (HLC), pH 7.4
In short: (§1)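 Substrate-concentration series with pooled mixed-gender human liver cytosol or recombinant human SULTs. Buffer is 50 mmol/L potassium phosphate, pH 7.4, with DTT 8 mmol/L, MgCl2 5 mmol/L and PAPS 4 mmol/L, at 37 °C and within linear formation conditions. Sulfate is quantified by LC–MS/MS. Eadie–Hofstee plots choose the Michaelis–Menten or substrate-inhibition fit. Km, Vmax (and Ksi) come from nonlinear regression. Duplicates in three independent experiments.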

[5] = test system: pooled human liver cytosols (HLC); assay: as above; type: in vitro ADME
In short: as §1

[6] = test system: SULT2A1 (sulfation); assay: as above; type: in vitro ADME; conditions: human, pooled human liver cytosols (HLC), pH 7.4, Km, sulfation by HLC
In short: as §1

[7] = target: T4, SULT1E1 (Homo sapiens, UniProt P49888); assay: DHEA sulfation kinetics by recombinant SULT1E1; type: in vitro ADME
T4 sequence (P49888 1-294): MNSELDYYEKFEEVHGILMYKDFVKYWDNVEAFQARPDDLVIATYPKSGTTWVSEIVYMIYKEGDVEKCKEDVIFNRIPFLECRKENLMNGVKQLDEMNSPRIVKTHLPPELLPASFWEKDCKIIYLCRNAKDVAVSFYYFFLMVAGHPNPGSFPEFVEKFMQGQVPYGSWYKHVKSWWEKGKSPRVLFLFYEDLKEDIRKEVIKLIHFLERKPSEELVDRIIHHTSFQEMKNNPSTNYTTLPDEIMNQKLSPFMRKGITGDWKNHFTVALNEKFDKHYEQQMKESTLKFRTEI

[8] = target: T3, SULT2A1; assay: Inhibition of AB sulfation in rhSULT2A1; type: biochemical
[9] = substrate: C[C@]12CC[C@H](O)CC1=CC[C@@H]1[C@@H]2CC[C@]2(C)C(=O)CC[C@@H]12; assay: Sulfation of AB, DHEA and bufadienolides by recombinant human SULT2A1; type: in vitro ADME; conditions: other: sulfation by SULT2A1; pH 7.4; 37.0 °C
[10] = substrate: C[C@]12CC[C@H](O)CC1=CC[C@@H]1[C@@H]2CC[C@]2(C)C(=O)CC[C@@H]12; assay: DHEA sulfation kinetics by recombinant SULT1E1; type: in vitro ADME, human; conditions: other: sulfation by SULT1E1; pH 7.4; 37.0 °C

CC1(C)[C@@H](O)CC[C@]2(C)[C@H]3C(=O)C=C4[C@@H]5C[C@@](C)(C(=O)O)CC[C@]5(C)CC[C@@]4(C)[C@]3(C)CC[C@@H]12 [GA, glycyrrhetinic acid]
inhibitory effect toward AB sulfation in different organs [1]: strong inhibitory effect
residual activity of AB sulfation [2]: less than 10%

CC(C)Cc1ccc(C(C)C(=O)O)cc1 (centres unmarked) [ibuprofen]
inhibition of AB sulfation [2]: less than 20%

C[C@]12CC[C@H](O)CC1=CC[C@@H]1[C@@H]2CC[C@]2(C)C(=O)CC[C@@H]12 [DHEA, dehydroepiandrosterone]
microsomal CLint ([3]; human, recombinant human SULT2A1 (rhSULT2A1), pH 7.4): 2940 µL/min/mg
kinetic model of sulfation ([3]; rhSULT2A1, Eadie–Hofstee plot): substrate inhibition kinetic model
Ksi ([3]; sulfation by SULT2A1): 2.2 ± 0.9 µmol/L
microsomal CLint [4]: 48.2 µL/min/mg
kinetic model of sulfation ([5]; HLC, Eadie–Hofstee plot): substrate inhibition kinetic model
Ksi ([5]; sulfation by HLC): 17.2 ± 2.9 µmol/L
Vm ([5]; sulfation by HLC): 0.052 ± 0.004 nmol/min/mg
Km [6]: 1.08 ± 0.17 µM
CLint of SULT1E1-mediated sulfation, fold higher than for SULT2A1 ([7]; SULT1E1 vs SULT2A1): 1.5 fold
Km of SULT1E1-mediated sulfation, fold lower than for SULT2A1 ([7]; SULT1E1 vs SULT2A1): 7.2 fold
microsomal CLint ([7]; human, recombinant human SULT1E1 (rhSULT1E1), pH 7.4): 4260 µL/min/mg
kinetic model of sulfation ([7]; rhSULT1E1): substrate inhibition kinetic model
Ksi ([7]; sulfation by SULT1E1): 2.9 ± 1.2 µmol/L
IC50 [8]: 1640 nM
inhibitory effect toward AB sulfation in different organs [1]: strong inhibitory effect
IC50 [2]: 1880 nM
residual activity of AB sulfation [2]: less than 10%

CS(=O)(=O)Nc1ccc([N+](=O)[O-])cc1Oc1ccccc1 [nimesulide]
inhibition of AB sulfation [2]: less than 20%

O=[N+]([O-])c1cc(Cl)c(O)c(Cl)c1 [DCNP, 2,6-dichloro-p-nitrophenol]
inhibition of AB sulfation [2]: less than 20%

Cc1cccc(Nc2ccccc2C(=O)O)c1C [MFC, mefenamic acid]
inhibition of AB sulfation [2]: less than 20%

C[C@]12CC[C@H](O)C[C@H]1CC[C@@H]1[C@@H]2CC[C@]2(C)[C@@H](c3ccc(=O)oc3)C[C@H]3O[C@]132 [RB, resibufogenin]
sulfation rates by SULT2A1 compared with other bufadienolides ([3]; 1, 10 and 100 µmol/L, 0.1 mg/mL protein, 60 min, Fig. S1B): higher than those of other bufadienolides
trend of sulfation rate with increasing substrate concentration ([3]; up to 100 µmol/L, SULT2A1): decreasing trend

C[C@]12CC[C@@H]3c4ccc(O)cc4CC[C@H]3[C@@H]1CCC2=O [estrone]
inhibition of AB sulfation [2]: less than 20%

B1: rhSULT2A1 (Homo sapiens) (protein)
chain: T1 sequence (Q06520 1-285)
Km [9]: 2.48 ± 1.15 µM
Vmax [9]: 0.0073 µmol/min/mg
Vmax/Km [9]: 2940 µL/min/mg

B2: rhSULT1E1 (Homo sapiens) (protein)
chain: T4 sequence (P49888 1-294)
Km [10]: 0.34 ± 0.13 µM
Vmax [10]: 0.00145 µmol/min/mg
Vmax/Km [10]: 4260 µL/min/mg

Reference: paper PMC6146385 (Acta Pharmaceutica Sinica. B, 2018)
